What was measured:
[1] = system: ACHN; assay: Cytotoxicity against human ACHN cells after 48 hrs; type: functional
[2] = Cytotoxicity against human Hep3B cells after 48 hrs; type: functional, cell-based, Hep 3B2
In short: (§1)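 MTT viability assay on log-phase cells at 37 °C, exposed to compound or DMSO vehicle for 48 h. MTT (1 mg/mL in PBS) was then added for 2 h, and absorbance was read at 570 nm with 630 nm correction. IC50 is the concentration giving 50% proliferation inhibition. Cells were cultured in 5% CO2: HL-60 in RPMI-1640 with 10% FBS; Hep3B in DMEM/F12 with 10% FBS; Detroit 551 in DMEM with 10% FBS.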

[3] = system: SF-268; assay: Cytotoxicity against human SF268 cells after 48 hrs; type: functional; conditions: SF-268, 48 h
[4] = system: OVCAR-3; assay: Cytotoxicity against human OVCAR3 cells after 48 hrs; type: functional; conditions: OVCAR-3, 48 h
[5] = system: SF-539; assay: Cytotoxicity against human SF539 cells after 48 hrs; type: functional; conditions: SF-539, 48 h
[6] = system: LOX IMVI; assay: Cytotoxicity against human LOXIMVI cells after 48 hrs; type: functional
[7] = system: HOP-62; assay: Cytotoxicity against human HOP62 cells after 48 hrs; type: functional; conditions: HOP-62, 48 h
[8] = system: KM12; assay: Cytotoxicity against human KM12 cells after 48 hrs; type: functional; conditions: KM12, 48 h
[9] = system: RPMI-8226; assay: Cytotoxicity against human RPMI8226 cells after 48 hrs; type: functional; conditions: RPMI-8226, 48 h
[10] = Cytotoxicity against human Hs578T cells after 48 hrs; type: functional; conditions: Hs-578T
[11] = system: Malme-3M; assay: Cytotoxicity against human MALME-3M cells after 48 hrs; type: functional
[12] = system: SK-OV-3; assay: Cytotoxicity against human SKOV3 cells after 48 hrs; type: functional; conditions: SK-OV-3, 48 h
[13] = system: NCI-H226; assay: Cytotoxicity against human NCI-H226 cells after 48 hrs; type: functional; conditions: NCI-H226, 48 h
[14] = system: IGROV-1; assay: Cytotoxicity against human IGROV1 cells after 48 hrs; type: functional; conditions: IGROV-1, 48 h
[15] = system: SK-MEL-5; assay: Cytotoxicity against human SK-MEL-5 cells after 48 hrs; type: functional; conditions: SK-MEL-5, 48 h
[16] = system: MCF7; assay: Cytotoxicity against human MCF7 cells after 48 hrs; type: functional; conditions: MCF7, 48 h
[17] = system: OVCAR-8; assay: Cytotoxicity against human OVCAR8 cells after 48 hrs; type: functional; conditions: OVCAR-8, 48 h
[18] = system: SR; assay: Cytotoxicity against human SR cells after 48 hrs; type: functional
[19] = Cytotoxicity against human NCI-ADR-RES cells after 48 hrs; type: functional
[20] = system: MDA-MB-468; assay: Cytotoxicity against human MDA-MB-468 cells after 48 hrs; type: functional; conditions: MDA-MB-468, 48 h
[21] = system: SN12C; assay: Cytotoxicity against human SN12C cells after 48 hrs; type: functional
[22] = system: 786-0; assay: Cytotoxicity against human 786-0 cells after 48 hrs; type: functional; conditions: 786-0, 48 h
[23] = system: A498; assay: Cytotoxicity against human A498 cells after 48 hrs; type: functional; conditions: A498, 48 h
[24] = system: MDA-MB-231; assay: Cytotoxicity against human MDA-MB-231 cells after 48 hrs; type: functional; conditions: MDA-MB-231, 48 h
[25] = system: HL-60; assay: Cytotoxicity against human HL60 cells after 48 hrs; type: functional, cell-based; conditions: HL-60, 48 h; in short: as §1
[26] = system: MOLT-4; assay: Cytotoxicity against human MOLT4 cells after 48 hrs; type: functional; conditions: MOLT-4, 48 h
[27] = system: SK-MEL-2; assay: Cytotoxicity against human SK-MEL-2 cells after 48 hrs; type: functional; conditions: SK-MEL-2, 48 h
In short: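 Tested in the NCI-60 human cancer cell line panel. Results are given as log concentrations: GI50 reduced cell growth to 50% […], TGI caused total growth inhibition, and LC50 killed 50% of the test population.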

[28] = system: M14; assay: Cytotoxicity against human M14 cells after 48 hrs; type: functional; conditions: M14, 48 h
[29] = system: RXF 393; assay: Cytotoxicity against human RXF393 cells after 48 hrs; type: functional; conditions: RXF 393, 48 h
[30] = system: OVCAR-4; assay: Cytotoxicity against human OVCAR4 cells after 48 hrs; type: functional; conditions: OVCAR-4, 48 h
[31] = system: SK-MEL-28; assay: Cytotoxicity against human SK-MEL-28 cells after 48 hrs; type: functional; conditions: SK-MEL-28, 48 h
[32] = system: UACC-257; assay: Cytotoxicity against human UACC257 cells after 48 hrs; type: functional; conditions: UACC-257, 48 h
[33] = system: BT-549; assay: Cytotoxicity against human BT549 cells after 48 hrs; type: functional; conditions: BT-549, 48 h
[34] = system: HOP-92; assay: Cytotoxicity against human HOP92 cells after 48 hrs; type: functional; conditions: HOP-92, 48 h
[35] = system: T47D; assay: Cytotoxicity against human T47D cells after 48 hrs; type: functional
[36] = read-out: pLC50 (the source's name) (converted)

SMILES: COc1cc(O)cc(-c2cc(=O)c3cc(N4CCCC4)ccc3[nH]2)c1
- GI50 [1]: 0.0776 µM
- CC50 [1, 36]: > 100 µM
- TGI ([1]; read-out: pTGI): > 100 µM
- IC50 [2]: 0.5 µM
- GI50 [3]: 0.0257 µM
- CC50 [3, 36]: > 100 µM
- TGI ([3]; read-out: pTGI): > 100 µM
- GI50 ([4]; read-out: pGI50 (converted)): 0.0234 µM
- CC50 [4, 36]: 6.46 µM
- TGI ([4]; read-out: pTGI (converted)): 0.0891 µM
- GI50 [5]: 0.0288 µM
- CC50 [5, 36]: > 100 µM
- TGI ([5]; read-out: pTGI): > 100 µM
- GI50 [6]: 0.0324 µM
- CC50 [6, 36]: > 100 µM
- TGI ([6]; read-out: pTGI): > 100 µM
- GI50 [7]: 0.0513 µM
- CC50 [7, 36]: > 100 µM
- TGI ([7]; read-out: pTGI (converted)): 20.9 µM
- GI50 [8]: 0.0347 µM
- CC50 [8, 36]: > 100 µM
- TGI ([8]; read-out: pTGI): > 100 µM
- GI50 [9]: 0.468 µM
- CC50 [9, 36]: > 100 µM
- TGI ([9]; read-out: pTGI): > 100 µM
- GI50 [10]: 0.038 µM
- CC50 [10, 36]: > 100 µM
- TGI ([10]; read-out: pTGI (converted)): 70.8 µM
- GI50 [11]: 0.0257 µM
- CC50 [11, 36]: > 100 µM
- TGI ([11]; read-out: pTGI): > 100 µM
- GI50 [12]: 0.0234 µM
- CC50 [12, 36]: > 100 µM
- TGI ([12]; read-out: pTGI (converted)): 25.1 µM
- GI50 [13]: > 100 µM
- CC50 [13, 36]: > 100 µM
- TGI ([13]; read-out: pTGI): > 100 µM
- GI50 [14]: 0.363 µM
- CC50 [14, 36]: > 100 µM
- TGI ([14]; read-out: pTGI): > 100 µM
- GI50 [15]: 0.0246 µM
- CC50 [15, 36]: 0.49 µM
- TGI ([15]; read-out: pTGI (converted)): 0.0661 µM
- GI50 [16]: 0.0479 µM
- CC50 [16, 36]: > 100 µM
- TGI ([16]; read-out: pTGI): > 100 µM
- GI50 [17]: 0.0389 µM
- CC50 [17, 36]: > 100 µM
- TGI ([17]; read-out: pTGI (converted)): 31.6 µM
- GI50 [18]: < 0.01 µM
- CC50 [18, 36]: > 100 µM
- TGI ([18]; read-out: pTGI): > 100 µM
- GI50 [19]: 0.0617 µM
- CC50 [19, 36]: > 100 µM
- TGI ([19]; read-out: pTGI (converted)): 0.513 µM
- GI50 [20]: 0.263 µM
- CC50 [20, 36]: > 100 µM
- TGI ([20]; read-out: pTGI (converted)): 2 µM
- GI50 [21]: 0.0724 µM
- CC50 [21, 36]: > 100 µM
- TGI ([21]; read-out: pTGI): > 100 µM
- GI50 [22]: 0.178 µM
- CC50 [22, 36]: > 100 µM
- TGI ([22]; read-out: pTGI): > 100 µM
- GI50 [23]: 4.07 µM
- CC50 [23, 36]: > 100 µM
- TGI ([23]; read-out: pTGI): > 100 µM
- GI50 [24]: 0.0501 µM
- CC50 [24, 36]: > 100 µM
- TGI ([24]; read-out: pTGI): > 100 µM
- IC50 [25]: 0.1 µM
- GI50 [26]: 0.0347 µM
- CC50 [26, 36]: > 100 µM
- TGI ([26]; read-out: pTGI): > 100 µM
- GI50 [27]: 0.0282 µM
- CC50 [27, 36]: 87.1 µM
- GI50 [28]: 0.0302 µM
- CC50 [28, 36]: > 100 µM
- TGI ([28]; read-out: pTGI (converted)): 15.8 µM
- GI50 [29]: 0.0407 µM
- CC50 [29, 36]: > 100 µM
- TGI ([29]; read-out: pTGI (converted)): 24 µM
- GI50 [30]: 0.0977 µM
- CC50 [30, 36]: > 100 µM
- TGI ([30]; read-out: pTGI): > 100 µM
- GI50 [31]: 0.0741 µM
- CC50 [31, 36]: > 100 µM
- TGI ([31]; read-out: pTGI): > 100 µM
- GI50 [32]: 0.708 µM
- CC50 [32, 36]: > 100 µM
- TGI ([32]; read-out: pTGI): > 100 µM
- GI50 [33]: 0.0372 µM
- CC50 [33, 36]: > 100 µM
- TGI ([33]; read-out: pTGI): > 100 µM
- GI50 [34]: 30.9 µM
- CC50 [34, 36]: > 100 µM
- TGI ([34]; read-out: pTGI): > 100 µM
- GI50 [35]: > 100 µM
- CC50 [35, 36]: > 100 µM
- TGI ([35]; read-out: pTGI): > 100 µM

Reference: ChEMBL document CHEMBL2417372, “Design, synthesis, and mechanism of action of 2-(3-hydroxy-5-methoxyphenyl)-6-pyrrolidinylquinolin-4-one as a potent anticancer lead” (Bioorg Med Chem Lett, 2013)
